In ChEMBL document CHEMBL1142148, “Antibiotic susceptibility profile of bifidobacteria as affected by oxgall, acid, and hydrogen peroxide stress” (2007):
≈ marks a conversion by molar mass, not a printed value.

Experiments:
Bifidobacterium breve [1] = experiment: Antimicrobial activity against 90 mins oxgall-stressed Bifidobacterium breve ATCC 15700 after 18 hrs; format: functional
How it was run: (§1)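 Cells pelleted from mid-log MRS culture and resuspended in MRS (initial pH 6.5) with 0.3% (wt/vol) oxgall for 90 min anaerobically at 37°C. They were then regrown in MRS pH 6.5 for 24 h (footnote: 18 h) anaerobically and tested for MIC by the same broth microdilution assay. Median of four repetitions.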

Bifidobacterium longum [2] = experiment: Antimicrobial activity against Bifidobacterium longum P/N 601377; format: functional
How it was run: (§2)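 Broth microdilution in MRS plus 0.05% L-cysteine-HCl. Mid-log culture adjusted to OD650 0.1, giving about 2.5 × 10^4 to 5.0 × 10^4 CFU/well, then added to twofold serial dilutions of agent. Plates incubated anaerobically at 37°C for 18 h and read at OD650. MIC is the lowest concentration matching the uninoculated blank OD, taken as the median of four repeats.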

Bifidobacterium bifidum [3] = experiment: Antimicrobial activity against 90 mins hydrogen peroxide-stressed Bifidobacterium bifidum BB12 after 18 hrs; format: functional
How it was run: (§3)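 Stress applied for 90 min at 37°C under anaerobic conditions, using MRS (initial pH 6.5) containing H2O2 at each strain's own inhibitory concentration. The H2O2 level was set beforehand by microplate tolerance testing. Challenged cells were regrown in MRS for 24 h (footnote: 18 h) before MIC testing by broth microdilution. Median of four repetitions.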

Bifidobacterium breve [4] = experiment: Antimicrobial activity against 60 min 1 M HCl-stressed Bifidobacterium breve ATCC 15700 after 18 hrs; format: functional
How it was run: (§4)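 Mid-log MRS culture pelleted and resuspended in MRS broth brought to pH 2.0 with 1 M HCl, held anaerobically at 37°C for 60 min, then subcultured in MRS (pH 6.5) for 24 h anaerobically before MIC testing by broth microdilution (as for unstressed cells). Table footnote gives 18 h anaerobic regrowth after the stress. MIC is the median of four repetitions.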

Bifidobacterium bifidum [5] = experiment: Antimicrobial activity against 60 min 1 M HCl-stressed Bifidobacterium bifidum R0071 after 18 hrs; format: functional; how it was run: as §4
Bifidobacterium bifidum [6] = experiment: Antimicrobial activity against 90 mins oxgall-stressed Bifidobacterium bifidum R0071 after 18 hrs; format: functional; how it was run: as §1
Bifidobacterium bifidum [7] = experiment: Antimicrobial activity against Bifidobacterium bifidum ATCC 15696; format: functional; how it was run: as §2
Bifidobacterium bifidum [8] = experiment: Antimicrobial activity against Bifidobacterium bifidum BB12; format: functional; how it was run: as §2
Bifidobacterium animalis [9] = experiment: Antimicrobial activity against 90 mins hydrogen peroxide-stressed Bifidobacterium animalis ATCC 27536 after 18 hrs; format: functional; how it was run: as §3
Bifidobacterium longum [10] = experiment: Antimicrobial activity against Bifidobacterium longum ATCC 15707; format: functional; how it was run: as §2
Bifidobacterium longum [11] = experiment: Antimicrobial activity against 90 mins hydrogen peroxide-stressed Bifidobacterium longum ATCC 15708 after 18 hrs; format: functional; how it was run: as §3
Bifidobacterium longum [12] = experiment: Antimicrobial activity against 90 mins hydrogen peroxide-stressed Bifidobacterium longum P/N 601377 after 18 hrs; format: functional; how it was run: as §3
[13] = tested on: Bifidobacterium pseudolongum; experiment: Antimicrobial activity against Bifidobacterium pseudolongum ATCC 25562; format: functional; how it was run: as §2
Bifidobacterium bifidum [14] = experiment: Antimicrobial activity against 60 min 1 M HCl-stressed Bifidobacterium bifidum BB12 after 18 hrs; format: functional; how it was run: as §4
Bifidobacterium breve [15] = experiment: Antimicrobial activity against 60 min 1 M HCl-stressed Bifidobacterium breve R0070 after 18 hrs; format: functional; how it was run: as §4
Bifidobacterium breve [16] = experiment: Antimicrobial activity against Bifidobacterium breve R0070; format: functional; how it was run: as §2
Bifidobacterium breve [17] = experiment: Antimicrobial activity against 90 mins oxgall-stressed Bifidobacterium breve R0070 after 18 hrs; format: functional; how it was run: as §1
Bifidobacterium bifidum [18] = experiment: Antimicrobial activity against Bifidobacterium bifidum R0071; format: functional; how it was run: as §2
Bifidobacterium longum [19] = experiment: Antimicrobial activity against Bifidobacterium longum ATCC 15708; format: functional; how it was run: as §2
Bifidobacterium bifidum [20] = experiment: Antimicrobial activity against 90 mins hydrogen peroxide-stressed Bifidobacterium bifidum R0071 after 18 hrs; format: functional; how it was run: as §3
Bifidobacterium longum [21] = experiment: Antimicrobial activity against 60 min 1 M HCl-stressed Bifidobacterium longum ATCC 15707 after 18 hrs; format: functional; how it was run: as §4
Bifidobacterium bifidum [22] = experiment: Antimicrobial activity against 90 mins oxgall-stressed Bifidobacterium bifidum BB12 after 18 hrs; format: functional; how it was run: as §1
Bifidobacterium breve [23] = experiment: Antimicrobial activity against 90 mins hydrogen peroxide-stressed Bifidobacterium breve R0070 after 18 hrs; format: functional; how it was run: as §3
Bifidobacterium breve [24] = experiment: Antimicrobial activity against 90 mins hydrogen peroxide-stressed Bifidobacterium breve ATCC 15700 after 18 hrs; format: functional; how it was run: as §3
[25] = tested on: Bifidobacterium thermophilum; experiment: Antimicrobial activity against 60 min 1 M HCl-stressed Bifidobacterium thermophilum ATCC 25866 after 18 hrs; format: functional; how it was run: as §4
[26] = tested on: Bifidobacterium thermophilum; experiment: Antimicrobial activity against 90 mins hydrogen peroxide-stressed Bifidobacterium thermophilum ATCC 25866 after 18 hrs; format: functional; how it was run: as §3
[27] = tested on: Bifidobacterium thermophilum; experiment: Antimicrobial activity against Bifidobacterium thermophilum ATCC 25866; format: functional; how it was run: as §2
Bifidobacterium longum [28] = experiment: Antimicrobial activity against 60 min 1 M HCl-stressed Bifidobacterium longum P/N 601377 after 18 hrs; format: functional; how it was run: as §4
[29] = tested on: Bifidobacterium thermophilum; experiment: Antimicrobial activity against 90 mins oxgall-stressed Bifidobacterium thermophilum ATCC 25866 after 18 hrs; format: functional; how it was run: as §1
[30] = Antimicrobial activity against 90 mins oxgall-stressed Bifidobacterium infantis ATCC 15697 after 18 hrs; format: functional, Bifidobacterium longum subsp. infantis; conditions: Bifidobacterium longum; how it was run: as §1
Bifidobacterium longum [31] = experiment: Antimicrobial activity against 90 mins hydrogen peroxide-stressed Bifidobacterium longum ATCC 15707 after 18 hrs; format: functional; how it was run: as §3
Bifidobacterium breve [32] = experiment: Antimicrobial activity against Bifidobacterium breve ATCC 15700; format: functional; how it was run: as §2
Bifidobacterium longum [33] = experiment: Antimicrobial activity against 90 mins oxgall-stressed Bifidobacterium longum ATCC 15707 after 18 hrs; format: functional; how it was run: as §1
Bifidobacterium animalis [34] = experiment: Antimicrobial activity against Bifidobacterium animalis ATCC 27536; format: functional; how it was run: as §2
Bifidobacterium longum [35] = experiment: Antimicrobial activity against 90 mins oxgall-stressed Bifidobacterium longum P/N 601377 after 18 hrs; format: functional; how it was run: as §1
Bifidobacterium longum [36] = experiment: Antimicrobial activity against 90 mins oxgall-stressed Bifidobacterium longum ATCC 15708 after 18 hrs; format: functional; how it was run: as §1
Bifidobacterium longum [37] = experiment: Antimicrobial activity against 90 mins oxgall-stressed Bifidobacterium longum R0175 after 18 hrs; format: functional; how it was run: as §1
Bifidobacterium bifidum [38] = experiment: Antimicrobial activity against 90 mins oxgall-stressed Bifidobacterium bifidum ATCC 15696 after 18 hrs; format: functional; how it was run: as §1
Bifidobacterium longum [39] = experiment: Antimicrobial activity against Bifidobacterium longum R0175; format: functional; how it was run: as §2
[40] = Antimicrobial activity against 60 min 1 M HCl-stressed Bifidobacterium infantis ATCC 15697 after 18 hrs; format: functional, Bifidobacterium longum subsp. infantis; conditions: Bifidobacterium longum; how it was run: as §4
[41] = tested on: Bifidobacterium pseudolongum; experiment: Antimicrobial activity against 60 min 1 M HCl-stressed Bifidobacterium pseudolongum ATCC 25562 after 18 hrs; format: functional; how it was run: as §4
[42] = tested on: Bifidobacterium pseudolongum; experiment: Antimicrobial activity against 90 mins oxgall-stressed Bifidobacterium pseudolongum ATCC 25562 after 18 hrs; format: functional; how it was run: as §1
Bifidobacterium animalis [43] = experiment: Antimicrobial activity against 90 mins oxgall-stressed Bifidobacterium animalis ATCC 27536 after 18 hrs; format: functional; how it was run: as §1
Bifidobacterium longum [44] = experiment: Antimicrobial activity against 60 min 1 M HCl-stressed Bifidobacterium longum R0175 after 18 hrs; format: functional; how it was run: as §4
Bifidobacterium longum [45] = experiment: Antimicrobial activity against 90 mins hydrogen peroxide-stressed Bifidobacterium longum R0175 after 18 hrs; format: functional; how it was run: as §3
[46] = Antimicrobial activity against Bifidobacterium infantis ATCC 15697; format: functional, Bifidobacterium longum subsp. infantis; conditions: Bifidobacterium longum; how it was run: as §2
Bifidobacterium animalis [47] = experiment: Antimicrobial activity against 60 min 1 M HCl-stressed Bifidobacterium animalis ATCC 27536 after 18 hrs; format: functional; how it was run: as §4

MIC (Bifidobacterium breve [1]): 3.9 µg/mL (≈ 8.95 µM) | MIC (Bifidobacterium longum [2]): 31.2 µg/mL (≈ 71.6 µM) | MIC (Bifidobacterium bifidum [3]): 1.9 µg/mL (≈ 4.36 µM) | MIC (Bifidobacterium breve [4]): 125 µg/mL (≈ 287 µM) | MIC (Bifidobacterium bifidum [5]): 15.6 µg/mL (≈ 35.8 µM) | MIC (Bifidobacterium bifidum [6]): 62.5 µg/mL (≈ 143 µM) | MIC (Bifidobacterium bifidum [7]): 7.8 µg/mL (≈ 17.9 µM) | MIC (Bifidobacterium bifidum [8]): 0.98 µg/mL (≈ 2.25 µM) | MIC (Bifidobacterium animalis [9]): 3.9 µg/mL (≈ 8.95 µM) | MIC (Bifidobacterium longum [10]): 15.6 µg/mL (≈ 35.8 µM) | MIC (Bifidobacterium longum [11]): 7.8 µg/mL (≈ 17.9 µM) | MIC (Bifidobacterium longum [12]): 31.2 µg/mL (≈ 71.6 µM) | MIC [13]: 3.9 µg/mL (≈ 8.95 µM) | MIC (Bifidobacterium bifidum [14]): 0.98 µg/mL (≈ 2.25 µM) | MIC (Bifidobacterium breve [15]): 15.6 µg/mL (≈ 35.8 µM) | MIC (Bifidobacterium breve [16]): 31.2 µg/mL (≈ 71.6 µM) | MIC (Bifidobacterium breve [17]): 31.2 µg/mL (≈ 71.6 µM) | MIC (Bifidobacterium bifidum [18]): 15.6 µg/mL (≈ 35.8 µM) | MIC (Bifidobacterium longum [19]): 7.8 µg/mL (≈ 17.9 µM) | MIC (Bifidobacterium bifidum [20]): 31.2 µg/mL (≈ 71.6 µM) | MIC (Bifidobacterium longum [21]): 15.6 µg/mL (≈ 35.8 µM) | MIC (Bifidobacterium bifidum [22]): 1.9 µg/mL (≈ 4.36 µM) | MIC (Bifidobacterium breve [23]): 15.6 µg/mL (≈ 35.8 µM) | MIC (Bifidobacterium breve [24]): 3.9 µg/mL (≈ 8.95 µM) | MIC [25]: 31.2 µg/mL (≈ 71.6 µM) | MIC [26]: 7.8 µg/mL (≈ 17.9 µM) | MIC [27]: 15.6 µg/mL (≈ 35.8 µM) | MIC (Bifidobacterium longum [28]): 0.98 µg/mL (≈ 2.25 µM) | MIC [29]: 62.5 µg/mL (≈ 143 µM) | MIC [30]: 125 µg/mL (≈ 287 µM) | MIC (Bifidobacterium longum [31]): 0.98 µg/mL (≈ 2.25 µM) | MIC (Bifidobacterium breve [32]): 15.6 µg/mL (≈ 35.8 µM) | MIC (Bifidobacterium longum [33]): 125 µg/mL (≈ 287 µM) | MIC (Bifidobacterium animalis [34]): 3.9 µg/mL (≈ 8.95 µM) | MIC (Bifidobacterium longum [35]): 62.5 µg/mL (≈ 143 µM) | MIC (Bifidobacterium longum [36]): 125 µg/mL (≈ 287 µM) | MIC (Bifidobacterium longum [37]): 125 µg/mL (≈ 287 µM) | MIC (Bifidobacterium bifidum [38]): 62.5 µg/mL (≈ 143 µM) | MIC (Bifidobacterium longum [39]): 62.5 µg/mL (≈ 143 µM) | MIC [40]: 125 µg/mL (≈ 287 µM) | MIC [41]: 0.98 µg/mL (≈ 2.25 µM) | MIC [42]: 62.5 µg/mL (≈ 143 µM) | MIC (Bifidobacterium animalis [43]): 125 µg/mL (≈ 287 µM) | MIC (Bifidobacterium longum [44]): 0.98 µg/mL (≈ 2.25 µM) | MIC (Bifidobacterium longum [45]): 31.2 µg/mL (≈ 71.6 µM) | MIC [46]: 15.6 µg/mL (≈ 35.8 µM) | MIC (Bifidobacterium animalis [47]): 3.9 µg/mL (≈ 8.95 µM)
Compound: Cc1onc(-c2ccccc2Cl)c1C(=O)N[C@@H]1C(=O)N2[C@@H]1SC(C)(C)[C@@H]2C(=O)O [CLOXACILLIN]
